An excerpt weighted towards active compounds, which were near 2.4% of everything screened.
NPY-Y2 antag: antagonists of human neuropeptide Y receptor Y2 | 140,000 tested, 0.99% active | inhibition, % at 2.7 µM | NPY-Y2 expressing cells, antagonist mode; in the data active = inhibition above about 17%;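 also: 0% = vehicle with agonist challenge and 100% = reference antagonist with challenge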
NPY-Y1 antag: blocks the human neuropeptide Y Y1 receptor; HEK293-CNG Y1 cells, membrane potential fluorescence; NPY at EC95, then isoproterenol; inhibition, % at 3.6 µM; 200,000 tested, 1% active;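 active = inhibition above the campaign mean inhibition of all tested compounds plus 3 SD, cut at about 20% in these data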;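 also: 0% = DMSO wells given NPY plus isoproterenol and 100% = isoproterenol alone without NPY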
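Benchmarks – high control isoproterenol alone, low control NPY with isoproterenol · Material – HEK293 Y1/CNG channel cell line · Times – dye 3 h, compound 60 min room temperature, stimulation 45 min · Probe or stimulus – NPY (25 nM), isoproterenol (1 µM), Ro 20-1724 (25 µM) · Evaluation – % inhibition of NPY effect · Signal – fluorescence, membrane potential probe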
S1P4 ag: activates the human S1P4 receptor; AID 1509; O95977; S1P4-expressing cell line, agonist reporter assay; 220,000 tested, 0.35% active; activation, % at 4.98 µM; in the data active = activation above about 11%;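 also: 0% = DMSO vehicle and 100% = reference agonist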
Target sequence (O95977 whole entry, looked up): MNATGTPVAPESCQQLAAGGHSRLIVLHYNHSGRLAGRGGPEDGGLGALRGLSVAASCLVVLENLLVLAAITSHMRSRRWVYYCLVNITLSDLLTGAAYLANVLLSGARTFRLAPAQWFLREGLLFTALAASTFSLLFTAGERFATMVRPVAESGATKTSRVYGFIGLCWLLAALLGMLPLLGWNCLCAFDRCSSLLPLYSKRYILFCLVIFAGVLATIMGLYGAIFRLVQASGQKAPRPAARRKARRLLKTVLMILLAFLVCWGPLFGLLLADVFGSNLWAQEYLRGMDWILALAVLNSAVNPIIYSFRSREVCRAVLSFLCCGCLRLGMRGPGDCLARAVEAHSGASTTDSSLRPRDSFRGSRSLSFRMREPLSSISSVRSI
S1P4 antagonist: blocks the human S1P4 receptor; S1P4-expressing cells, antagonist mode, reporter read-out; O95977; 220,000 tested, 0.26% active; AID 1510; inhibition, % at 4.98 µM; in the data active = inhibition above about 29%;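 also: 0% = wells stimulated with agonist and 100% = vehicle wells without agonist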
NPY2 pot ag: human NPY-Y2 potentiation or agonism, primary screen; cells expressing NPY-Y2, potentiator/agonist read-out; 220,000 tested, 0.45% active; P49146; AID 1359; activation, % at 3.6 µM; in the data active = activation above about 27%;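 also: cells stimulated with NPY near EC25 plus isoproterenol at EC100; 0% = vehicle plus submaximal agonist and 100% = vehicle plus saturating agonist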
NPY-Y1 PAM-ag: human NPY-Y1 potentiation or agonism, primary screen. P25929. NPY-Y1 expressing cells, potentiator/agonist activation. activation, % at 3.6 µM. 220,000 tested, 0.37% active. AID 1304; in the data active = activation above about 33%, passing the limit was not always enough;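 also: cells stimulated with NPY at EC10 then isoproterenol at EC100; 0% = low agonist plus stimulus and 100% = saturating agonist plus stimulus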
NPY-Y2 confirm: confirmation of human NPY-Y2 receptor potentiators or agonists | shares compounds with NPY2 pot ag | cell-based NPY-Y2 potentiator/agonist assay | activation, % at 3.6 µM | 450 tested, 20% active | AID 1539; in the data active = activation above about 33%
NPY-Y1 potentiator: counter-screen for NPY-Y2 potentiators or agonists: NPY-Y1 potentiators or agonists | activation, % at 3.6 µM | 450 tested, 20% active | shares compounds with NPY2 pot ag | Y1 HEK293-CNG cells, membrane potential fluorescence; in the data active = activation above about 45%;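 also: cells stimulated with submaximal NPY then isoproterenol with phosphodiesterase inhibitor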
NPY-Y1 ag 2: activates human NPY-Y1, counter-screen for NPY-Y2 potentiators; 450 tested, 37% active; activation, % at 3.6 µM; shares compounds with NPY2 pot ag; HEK293 Y1-CNGC, membrane potential fluorescence, agonism; AID 1702;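 active = activation above the mean of DMSO-only control wells plus 3 SD, cut at about 18% in these data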;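 also: cells stimulated with 1 µM isoproterenol plus the PDE inhibitor Ro 20-1724; 0% = isoproterenol with DMSO and no NPY and 100% = 40 nM NPY; Y1 agonists lower the membrane potential dye signal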
CNGC inhibitor: cyclic nucleotide gated channel inhibition as counter-screen; HEK293-CNG parental, isoproterenol cAMP, membrane potential fluorescence; shares compounds with NPY2 pot ag; 450 tested, 32% active; inhibition, % at 3.6 µM;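 active = inhibition above the control-well mean plus 3 SD of those wells, cut at about 22% in these data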;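 also: 0% = DMSO with isoproterenol and 100% = DMSO without isoproterenol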
Y2 agonist ctr: activates human NPY-Y2 receptor in potentiator counter-screen; 450 tested, 56% active; activation, % at 3.6 µM; shares compounds with NPY2 pot ag; HEK293 Y2/CNGC cells, membrane potential fluorescence, agonist mode;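 active = activation above the mean of solvent-only control wells plus 3 SD, cut at about 10% in these data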;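 also: cells stimulated by isoproterenol with no NPY added so direct agonism is tested; 0% = DMSO with isoproterenol alone and 100% = NPY at EC100 plus isoproterenol; agonism lowers probe fluorescence through less cAMP and CNG channel opening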
S1P4 ag conf: confirmation of human S1P4 receptor agonists; shares compounds with S1P4 ag; S1P4 agonist cell-based reporter assay; activation, % at 4.98 µM; 740 tested, 7% active; in the data active = activation above about 12%;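 also: 0% = vehicle and 100% = full reference agonist response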
S1P1 ag: activates human S1P1, counter-screen for S1P4 agonists. S1P1 agonist cell-based assay, activation. AID 1563. shares compounds with S1P4 ag. 740 tested, 4% active. activation, % at 4.98 µM; in the data active = activation above about 21%;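 also: 0% = vehicle wells and 100% = reference agonist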
Target sequence (P21453 whole entry, looked up): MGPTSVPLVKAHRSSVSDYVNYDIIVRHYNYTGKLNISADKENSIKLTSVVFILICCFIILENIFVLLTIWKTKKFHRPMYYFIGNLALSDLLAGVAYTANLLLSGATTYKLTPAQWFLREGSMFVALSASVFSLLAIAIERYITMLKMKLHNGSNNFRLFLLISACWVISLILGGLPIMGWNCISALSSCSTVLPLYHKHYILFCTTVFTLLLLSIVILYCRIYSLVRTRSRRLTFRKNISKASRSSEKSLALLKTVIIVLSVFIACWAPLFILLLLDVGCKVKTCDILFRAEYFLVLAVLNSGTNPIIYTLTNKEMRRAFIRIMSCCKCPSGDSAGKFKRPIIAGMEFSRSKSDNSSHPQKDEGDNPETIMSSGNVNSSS
S1P4 antag conf: confirmation of human S1P4 receptor antagonists. shares compounds with S1P4 antagonist. S1P4-expressing cell line, antagonist mode, reporter read-out. inhibition, % at 4.98 µM. 520 tested, 71% active. AID 1524; in the data active = inhibition above about 30%
S1P1 antag: human S1P1 antagonism as S1P4 antagonist counter-screen | AID 1564 | inhibition, % at 4.98 µM | cell-based S1P1 antagonist counterscreen, inhibition | 520 tested, 37% active | shares compounds with S1P4 antagonist; in the data active = inhibition above about 40%;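 also: receptor stimulated with S1P near its EC80; 0% = agonist stimulated wells and 100% = vehicle only wells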
The depositor's hits bear a star.

Screening COc1ccc(/C=N/NC(=S)Nc2ccccc2[N+](=O)[O-])cc1O returned NPY-Y2 antag 0.6, NPY-Y1 antag 1.0, S1P4 ag 0.7, S1P4 antagonist -11.2, NPY2 pot ag 4.5 and NPY-Y1 PAM-ag 7.0.
`COC(=O)c1ccccc1NC(=O)CS(=O)(=O)Cc1nc(-c2ccc(C)cc2)oc1C` gave NPY-Y2 antag 7.6, NPY-Y1 antag 1.5, S1P4 ag 1.5, S1P4 antagonist -9.9, NPY2 pot ag -14.8 and NPY-Y1 PAM-ag 9.6.
For COc1ccc(/C=c2/sc3n(c2=O)C(c2ccccc2OC)C2=C(N=3)c3ccccc3CC2)cc1O (configuration not stated) the results were NPY-Y2 antag 0.6, NPY-Y1 antag -8.9, S1P4 ag -3.8, S1P4 antagonist 33.3*, NPY2 pot ag 36.1*, NPY-Y1 PAM-ag 20.9, NPY-Y2 confirm 12.4, NPY-Y1 potentiator 25.1, NPY-Y1 ag 2 17.8*, CNGC inhibitor 16.5, Y2 agonist ctr 9.3, S1P4 antag conf 77.7* and S1P1 antag 69.5*.
Screening N#Cc1c(Cl)nsc1NN returned NPY-Y1 antag 1.4, S1P4 ag 2.0, S1P4 antagonist -12.1, NPY2 pot ag 30.9*, NPY-Y1 PAM-ag 22.3, NPY-Y2 confirm 16.8, NPY-Y1 potentiator 27.2, NPY-Y1 ag 2 27.2*, CNGC inhibitor 15.1 and Y2 agonist ctr 30.1*.
Cc1nc(N2CCCC2)c2nnn(Cc3ccccc3Cl)c2n1 was read as NPY-Y2 antag 2.6, NPY-Y1 antag 0.2, S1P4 ag 0.7, S1P4 antagonist -29.7, NPY2 pot ag -6.6 and NPY-Y1 PAM-ag -14.5.
O=C(O)CSc1c[nH]c2ccccc12 was read as NPY-Y2 antag 10.2, NPY-Y1 antag 12.6, S1P4 ag 0.3, S1P4 antagonist -20.5, NPY2 pot ag -14.1 and NPY-Y1 PAM-ag -7.5.
Screening CC(=O)N(CCCN(C)C)Cc1ccccn1 returned S1P4 ag 20.2*, S1P4 antagonist 4.4, NPY2 pot ag 6.6, NPY-Y1 PAM-ag 14.0, S1P4 ag conf -2.5 and S1P1 ag -6.6.
CC(SC(=S)N1CCCC1)C(=O)O (configuration not stated) was read as NPY-Y1 antag 0.0, S1P4 ag 1.1, S1P4 antagonist -12.0, NPY2 pot ag 36.7*, NPY-Y1 PAM-ag 19.8, NPY-Y2 confirm -2.9, NPY-Y1 potentiator -6.9, NPY-Y1 ag 2 -0.5, CNGC inhibitor 2.3 and Y2 agonist ctr 12.5*.
CCCOc1ccc(/C=N/Nc2ccc(C(=O)O)cc2)c(OCCC)c1 was read as NPY-Y1 antag 0.7, S1P4 ag 11.7*, S1P4 antagonist 13.0, NPY2 pot ag 30.4*, NPY-Y1 PAM-ag 15.4, NPY-Y2 confirm 13.0, NPY-Y1 potentiator 17.2, NPY-Y1 ag 2 10.7, CNGC inhibitor 9.3, Y2 agonist ctr 21.0*, S1P4 ag conf -1.4 and S1P1 ag -1.7.
Screening COc1ccc(-c2csc(NC(=O)COC(=O)C3=COCCO3)n2)cc1 returned NPY-Y1 antag -6.9, S1P4 ag -0.2, S1P4 antagonist -19.4, NPY2 pot ag -2.1 and NPY-Y1 PAM-ag 0.4.
For CC1=CC(=O)C(C(C)C)=C/C1=N/OS(=O)(=O)c1ccccc1 the results were S1P4 ag 0.5, S1P4 antagonist 38.2*, NPY2 pot ag 63.4*, NPY-Y1 PAM-ag 35.3, NPY-Y2 confirm 26.3, NPY-Y1 potentiator 9.0, NPY-Y1 ag 2 2.3, CNGC inhibitor 10.8, Y2 agonist ctr 22.0*, S1P4 antag conf 78.5* and S1P1 antag -19.1.
Cc1ccc(CNC(=O)C2CN(S(C)(=O)=O)c3cc(Cl)ccc3O2)cc1 (configuration not stated) was read as NPY-Y1 antag 1.0, S1P4 ag 63.4*, S1P4 antagonist -22.6, NPY2 pot ag -8.4, NPY-Y1 PAM-ag -6.8, S1P4 ag conf -2.3 and S1P1 ag 3.1.
For CS(=O)(=O)N1CCc2cc(C(=O)N3CCCCC3)ccc21 the results were NPY-Y2 antag 0.5, NPY-Y1 antag 5.0, S1P4 ag 0.6, S1P4 antagonist -12.5, NPY2 pot ag -6.2 and NPY-Y1 PAM-ag -2.9.
Screening COC(=O)COc1ccc(S(=O)(=O)N2CCN(c3ccccc3F)CC2)cc1 returned NPY-Y2 antag 0.6, NPY-Y1 antag -6.0, S1P4 ag 1.6, S1P4 antagonist 29.3*, NPY2 pot ag 36.1*, NPY-Y1 PAM-ag 20.9, NPY-Y2 confirm 35.0*, NPY-Y1 potentiator 41.5, NPY-Y1 ag 2 33.6*, CNGC inhibitor 25.1*, Y2 agonist ctr 25.9*, S1P4 antag conf 21.4 and S1P1 antag 5.1.
CCOC(=O)C1(Cc2ccc(Cl)cc2)CCN(C(=O)CCc2ccncc2)CC1 was read as NPY-Y1 antag 3.5, S1P4 ag 18.7*, S1P4 antagonist -2.7, NPY2 pot ag 5.6, NPY-Y1 PAM-ag -3.4, S1P4 ag conf -1.0 and S1P1 ag -0.5.
O=C1NC(c2ccco2)Nc2sc3c(c21)CCN(Cc1ccccc1)C3 (configuration not stated) was read as NPY-Y2 antag 1.3, NPY-Y1 antag -1.9, S1P4 ag 15.4*, S1P4 antagonist -30.6, NPY2 pot ag 13.0, NPY-Y1 PAM-ag -3.2, S1P4 ag conf 0.3 and S1P1 ag 5.7.
Screening COC(=O)c1ccccc1NC(=O)CN1C(=O)CSC1=O returned NPY-Y2 antag -0.3, NPY-Y1 antag 7.0, S1P4 ag -1.0, S1P4 antagonist -25.3, NPY2 pot ag -9.2 and NPY-Y1 PAM-ag -7.7.
